These results are taken from ChEMBL document CHEMBL4513216, “Probing the Open Global Health Chemical Diversity Library for Multistage-Active Starting Points for Next-Generation Antimalarials” (ACS Infect Dis, 2020).

A short description of this data set: Toxicity liver stage against HepG2, at 10uM. Also on record: test concentration 10 uM, cell line HepG2-A16-CD81EGFP. Type of data set: cell-based. The note with it: human, HepG2-A16-CD81EGFP cells; read-out: INHIBITION
In a few lines: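 Uninfected HepG2-A16-CD81EGFP cells, 3 × 10^3 per well, 1536-well, plated on prespotted compound at 10 μM final, parasite-free screening media added to match infected plates; puromycin 10 μM positive, DMSO 0.5% negative; run in parallel with 48 h PbLuc assay at 37 °C, 5% CO2; viability by CellTiter-Glo luminescence, normalized to controls.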
As to `CN(C)C(=O)CSc1nnc(CCNC(=O)OC(C)(C)C)o1`, the cytotoxicity at 10 µM was 13.7%.
Turning to `Cc1nc(N2CCOCC2)nc(C)c1NS(=O)(=O)c1ccccc1`, the cytotoxicity at 10 µM was -1.44%.
As for `COc1ncc(NS(=O)(=O)c2ccc(F)c(F)c2)c(OC)n1`, the cytotoxicity at 10 µM is -7.76%.
For `COc1ccc(C2SC(C)=Nc3c2c(=O)[nH]n3C2CCCCC2)cc1O` (stereo not drawn) the value was 1%; for `CCOCC(=O)N1CCC(Oc2ccc(C(F)(F)F)cn2)CC1`, 11.7%; for `O=C(NCC1CC1)C1CN(C(=O)c2cccc(Cl)c2)CC12CCOCC2` (stereo not drawn), 1.18%.
Take `O=C(O)Cn1nc(C2CC2)c2c(-c3cccs3)ccnc21`: the cytotoxicity at 10 µM is -11.6%.
The figure for `CCn1nc(C)c2nc(C(C)C)nc(N(C)Cc3ccco3)c21` is 15.6%; for `CCN(Cc1c(C)nn(CC)c1C)S(=O)(=O)c1cnn(C)c1` it is 4.98%; for `COc1ccc(CC(=O)N2CCN(Cc3ccco3)C[C@@H]2C)cc1OC` it is 3.88%.
Regarding `CC(=O)N1CCC1c1cc(NC2CCOCC2)nc(C)n1` (stereo not drawn), the cytotoxicity at 10 µM was determined as 1.79%.
In the case of `Cc1cc(C)nc(Nc2cc(C)nc(C3CCN(C(C)C)C3)n2)n1` (stereo not drawn), the cytotoxicity at 10 µM came out at 3.06%.
The figure for `c1ccc(CCN2CCCC2c2cncc(Nc3nncs3)n2)cc1` (stereo not drawn) is 5.62%; for `c1nnc(Nc2cncc(C3CCCN3CC3CC3)n2)s1` (stereo not drawn) it is 3.01%; for `CC(=O)N1CCN([C@@H]2CN(C(=O)c3ccccc3)C[C@H]2O)CC1` it is -4.8%.
The figure for `CN1CCN(c2ccccc2CNC(=O)CSC(F)(F)F)CC1` is 8.27%; for `COCc1nnc(-c2cccc(C(=O)OC(C)C)c2)o1` it is -21.8%; for `CC(C)(C)NC(=O)c1cnc(C(C)(C)C)s1` it is 3.72%.
For `Cc1ccc(-c2nc(C(=O)N(C)CC(=O)N(C)C)cs2)c(C)c1` the value was -10.1%.
For the compound `CC(C)N1CCC(N2CCOC3(CCCC3)C2)C1=O` (stereo not drawn), the cytotoxicity at 10 µM worked out at 1.56%.
With `CCNC(=O)NCC1(CN2CCOCC2)CCCCC1`, the cytotoxicity at 10 µM was 6.73%.
For `CS(=O)(=O)NCC1CCCN(c2ccc(C(F)(F)F)cn2)C1` (stereo not drawn) the value was -17.3%; for `c1cc(C2CCN(Cc3nc(C4CC4)no3)CC2)[nH]n1`, 7.45%.
As to `COCc1noc(C2(c3ccc(F)cc3)CC2)n1`, the cytotoxicity at 10 µM was -2.93%.
The figure for `O=C(NS(=O)(=O)Cc1ccc(F)cc1)C1CCc2ccccc21` (stereo not drawn) is -13.1%; for `CCN(CC)Cc1ccc(C(=O)NC2CCc3ccccc32)o1` (stereo not drawn) it is -3.97%.
The figure for `COc1cc(C(C)=O)ccc1SCC(=O)Nc1cccc(C)n1` is 15.1%; for `CCN(Cc1cccc(-c2ccncc2)c1)S(N)(=O)=O` it is -12.6%; for `Cc1cc(=O)n(C)cc1NC(=O)Cc1ccc(C(F)(F)F)cc1` it is -14%.
The figure for `COc1ccc(Cl)cc1-c1cc(NC(=O)CNC(=O)C2CC2)[nH]n1` is -3.61%.
`Cn1c(N)nnc1SCc1ccc(Cl)cc1Br`: the cytotoxicity at 10 µM amounted to 1.48%.
For `CCc1nc(CN2CCC(C(=O)N(C)C)CC2)cs1`, the cytotoxicity at 10 µM is 3.05%.
For `c1n[nH]cc1CCCN1CCC(OC2CCCCC2)CC1` the value was 2.97%; for `Cc1nc(C2CN(Cc3ccc(F)cc3Br)CCO2)no1` (stereo not drawn), -4.75%.
For `O=C(CNC(=O)C1CC1)NCC1CCCC1` the value was 2.12%; for `CC(C)CCOc1ccc(C(C)NC(=O)Cn2cccnc2=O)cc1` (stereo not drawn), -4.24%.
With `COCc1nc2cc(NCc3ccc(C)o3)ccc2o1`, the cytotoxicity at 10 µM was -9.41%.
For `COCCN1CCN(C(C)C(=O)Nc2ccnn2C(C)C)CC1` (stereo not drawn), the cytotoxicity at 10 µM was -8.83%.
The figure for `Cc1cc(CN2CCN(C(=O)CCc3cccc(F)c3F)CC2)on1` is -6.16%.
The figure for `Cc1cc(CNC2CCCN(c3cccnn3)C2)no1` (stereo not drawn) is -15%.
In the case of `Cc1nn(C(C)C)c(C)c1NC(=O)c1ccccc1`, the cytotoxicity at 10 µM is -11.7%.
For `COCc1ccccc1C(=O)NCCCN1CCCC1C(=O)N(C)C` (stereo not drawn) the value was -14.5%.
As for `CCNC(=O)[C@@H]1C[C@@H](N)CN1Cc1ccc2cccc(Cl)c2n1`, the cytotoxicity at 10 µM turned out to be 12.9%.
The figure for `CCN(Cc1noc(C2CCC2)n1)C(=O)CCc1cc2n(n1)CCNC2` is 10.5%; for `CC1=C(C(=O)N(C)Cc2noc3c2CCCC3)C(C)NC(=O)N1` (stereo not drawn) it is -0.844%.
For `CSCCC(O)C(=O)N1CCN(Cc2cccc(Cl)c2)CC1` (stereo not drawn) the value was 6.48%; for `CCN(Cc1cc(F)c(OC)c(Cl)c1)Cc1nc(COC)no1`, 3.98%; for `Cc1cccc(-n2nc(CC(C)C)nc2CCC(=O)N(C)C)c1`, -9.61%.
As for `Cc1cc2occ(CC(=O)N3CCC(O)(CN(C)C)C3)c2cc1Cl` (stereo not drawn), the cytotoxicity at 10 µM was -6.55%.
For `COCCN(C)C[C@H]1C[C@H](CO)CN(C(=O)c2ccn(C)c(=O)c2)C1` the value was -2.75%; for `CCCc1nnc(N2CCN(c3cccc(OC)c3)C(=O)C2)o1`, 9.52%.
The figure for `Cc1cc(C(=O)N2CCc3c(ncnc3N3CCOCC3)C2)[nH]n1` is -5.92%; for `Cc1n[nH]c(C)c1CCC(=O)N(C)Cc1cn[nH]c1-c1ccc(F)cc1` it is 7.86%; for `CN(Cc1ccsc1)Cc1ccc(C2CCCCO2)o1` (stereo not drawn) it is -2.11%.
Consider `COCCN1CCc2onc(C(c3ccccc3)c3ccccc3)c2C1`, for which the cytotoxicity at 10 µM was -7.35%.
As to `COc1cc(N2CCC(c3nccn3Cc3ccccc3)CC2)ncn1`, the cytotoxicity at 10 µM came to 5.44%.
The figure for `C=C(C)COc1ccccc1NC(=O)N1CCOCC(CO)C1` (stereo not drawn) is -1.57%; for `Cc1cccc(-c2nccn2-c2cccc(CC(=O)O)c2)n1` it is 4.55%; for `COc1cc(C(=O)N2Cc3cnc(C(C)(C)C)nc3C2)ccn1` it is 2.03%.
For `Cc1cc(N2CCCC(O)(CN(C)C)C2)c2cc3c(cc2n1)OCO3` (stereo not drawn) the value was 0.935%; for `Cc1cc2[nH]c(=O)oc2cc1S(=O)(=O)N1CCCC(N(C)C)CC1` (stereo not drawn), 0.74%; for `Cc1cc2c(c(-c3c[nH]c(C)n3)c1)OC(CN)C2` (stereo not drawn), 4.24%.
The figure for `Cc1cccc(C(C(=O)N2CC(c3ccncc3)C2)N(C)C)c1` (stereo not drawn) is -8.29%.
Consider `COCCC1CCN([C@@H]2c3ccccc3C3(CCNCC3)[C@H]2O)CC1`, for which the cytotoxicity at 10 µM amounted to 1.35%.
With `CSc1ccccc1C(=O)Nc1ccc(OC2CCN(C)CC2)cc1`, the cytotoxicity at 10 µM came out at 3.39%.
For `CCOc1cccc(C2CC(=O)NCc3nc(N(C)C)sc32)c1` (stereo not drawn) the value was -10.9%.
`O=C(CSCC1CC1)N1CCc2[nH]nc(COc3ccccc3)c2C1`: the cytotoxicity at 10 µM is -7.01%.
For the compound `CC(C)Oc1cc(N2C[C@@H](C)O[C@@H](C)C2)nc(N)n1`, the cytotoxicity at 10 µM is -9.15%.
For `Cc1nc(N2CCN(C(=O)C(C)(C)C)CC2)cc(-n2cnc(C)c2C)n1` the value was -23.2%; for `Cc1nc(C(=O)N2CCC(Cc3cnc4[nH]ccc4c3)C2)co1` (stereo not drawn), 9.36%.
As for `NS(=O)(=O)Cc1ccc(CNc2cncc(-n3cccn3)n2)cc1`, the cytotoxicity at 10 µM came to 6.1%.
For `Fc1cc(CN2CCCC2Cn2cncn2)c2ncccc2c1` (stereo not drawn) the value was -14.1%; for `Cc1cnn(C2CCCN(C(=O)Cc3ccc(C)s3)C2)c1` (stereo not drawn), -13.4%; for `CC(OCC1CC1)C(=O)N1CCCN(Cc2cscn2)CC1` (stereo not drawn), -5.16%.
For `COc1cccc(CNCC2CN(C)CCO2)c1` (stereo not drawn) the value was -15.2%.
For `Cn1cnnc1C1CCN(C(=O)CCOc2ccc(Cl)cc2)CC1` the value was -8.94%; for `CC(c1ccc(F)cc1)N1CCN(Cc2nccn2C)CC1` (stereo not drawn), -25.7%.
`O=C(NCc1ccco1)N(CCCO)C1CCCc2ccccc21` (stereo not drawn): the cytotoxicity at 10 µM was -9.53%.
`CCOc1ccc(NC(=O)N(C)Cc2cnn(C)c2)c(C)c1`: the cytotoxicity at 10 µM is -9.63%.
For `CC(C)n1nc2c(cc1=O)CN(CCCN1CCCC1=O)CC2` the value was -8.08%; for `Cc1cc(C(=O)NC(COCC(C)C)c2ccco2)no1` (stereo not drawn), -8.71%; for `O=C(NCc1nncn1-c1ccccc1)C1CCCC1`, -11.5%.
Turning to `O=C(NCC(=O)N1CCCC(n2cncn2)C1)OCc1ccccc1` (stereo not drawn), the cytotoxicity at 10 µM is -13.5%.
For `CN1N=C(C(=O)N2CCCC(n3cccn3)C2)CCC1=O` (stereo not drawn) the value was -19%; for `c1ccc(-c2cc(CN3CCCC(Cn4cncn4)C3)on2)cc1` (stereo not drawn), -15.9%.
For the compound `CCC(C)C(=O)NCc1cccc(N2CCCCC2=O)c1` (stereo not drawn), the cytotoxicity at 10 µM was -6.93%.
As for `Cc1nc(CC(=O)N2CCC(Nc3cccnn3)CC2)cs1`, the cytotoxicity at 10 µM is -9.45%.
Take `CCc1csc(C2CCCN(C(=O)c3ccc(OC)nn3)C2)n1` (stereo not drawn): the cytotoxicity at 10 µM was -8.8%.
Take `Cc1nc(CNC(=O)NCC(O)c2ccc(F)cc2F)cs1` (stereo not drawn): the cytotoxicity at 10 µM worked out at 6.5%.
Turning to `c1ccc2cc(OCCN3CCn4c(nnc4C4CC4)C3)ccc2c1`, the cytotoxicity at 10 µM was determined as 5.49%.
On to `O=C(Nc1ccccc1F)N1CCN(Cc2noc(C3CC3)n2)CC1`, for which the cytotoxicity at 10 µM is -0.144%.
For `COc1cc(C(=O)N2CCC(c3n[nH]c(C4CC4)n3)CC2)ccc1C`, the cytotoxicity at 10 µM was found to be 3.37%.
The figure for `CN(Cc1nc(N)c2ccccc2n1)CC1CCCN1c1cccnn1` (stereo not drawn) is -1.4%; for `Cn1nc(CN2CCCC2)c2c1CN(CC1CC1)CC2` it is -3.27%.
The figure for `O=C(c1ccnnc1)N1C[C@@H]2OCCN(CCN3CCCC3)[C@@H]2C1` is 4.22%.
For `c1csc(CN2CCOCC3(CCN(C4CCOCC4)C3)C2)c1` (stereo not drawn) the value was -0.608%; for `N#CC1Sc2nnc(-c3ccccc3F)n2N=C1N` (stereo not drawn), -0.634%; for `CC(=O)Nc1c(C)noc1C=Cc1ccc(C)c(S(=O)(=O)NC2CC2)c1`, 0.905%.
